Experimental data: ChEMBL document CHEMBL2021842, “COMPARE analysis of the toxicity of an iminoquinone derivative of the imidazo[5,4-f]benzimidazoles with NAD(P)H:quinone oxidoreductase 1 (NQO1) activity and computational docking of quinones as NQO1 substrates” (Bioorg Med Chem, 2012)

Columns and labels:
DU-145 = assay: Cytotoxicity against human DU145 cells assessed as reduction in mean cell viability after 72 hrs by MTT assay; format: functional, cell-based; conditions: DU-145, 72 h
Procedure, shortened: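 DU-145 prostate cells in RPMI-1640 with 10% heat-inactivated FBS, penicillin–streptomycin and 2 mM L-glutamine. Seeded at 2000 cells/well and left 24 h to adhere. Compound added in ethanol (1% final) for 72 h at 37 °C, 5% CO₂, with ethanol-only controls. Formazan dissolved in DMSO and read at 550 nm (690 nm reference). IC₅₀ derived by nonlinear regression of viability versus vehicle.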

HeLa = assay: Cytotoxicity against human HeLa cells assessed as reduction in mean cell viability after 72 hrs by MTT assay; format: functional, cell-based
Procedure, shortened: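 HeLa-CCL-2 cells in DMEM with 10% heat-inactivated FBS, 2 mM L-glutamine and nonessential amino acids. Plated at 1000 cells/well with 24 h adherence. Treated in ethanol (1% final) for 72 h at 37 °C under 5% CO₂, with ethanol controls. Absorbance of DMSO-dissolved formazan at 550 nm, 690 nm reference. IC₅₀ by nonlinear regression of percent viability.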

[1] = Cytotoxicity against human GM00637 cells assessed as reduction in mean cell viability after 72 hrs by MTT assay; format: cell-based; conditions: GM00637, 72 h
Procedure, shortened: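 SV40-transformed normal skin fibroblasts (GM00637) in MEM Eagle–Earle BSS with 15% heat-inactivated FBS, 2 mM L-glutamine, 2× amino acids and vitamins. Seeded at 10,000 cells/well and left 24 h to adhere. Ethanol-delivered compound (1% final) for 72 h at 37 °C, 5% CO₂. MTT formazan in DMSO read at 550/690 nm. Viability relative to vehicle; IC₅₀ by nonlinear regression.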

[2] = Solubility of the compound in organic solvent; format: physicochemical
[3] = Aqueous solubility of the compound; format: physicochemical; conditions: buffer

solubility [2]	solubility [3]	Structure (SMILES)	IC50 (DU-145)	IC50 (HeLa)	IC50 [1]
		O=C1c2nc3n(c2C(=O)c2c1nc1n2CCCC1)CCCC3	1730 nM	3330 nM	> 5000 nM
		CCCCn1cnc2c1C(=O)c1ncn(CCCC)c1C2=O	1340 nM	440 nM	1050 nM
Insoluble	Insoluble	O=C1c2nc3n(c2C(=O)c2nc4n(c21)CCC4)CCC3			
		O=C1c2nc3n(c2C(=O)c2nc4n(c21)CCCC4)CCC3	790 nM	950 nM	1270 nM
